Bioassay records as filed in PubChem BioAssay.
Hits are enriched below; roughly 3.5% of the tested compounds scored in any of these assays.
RGS4 block: inhibitors of human RGS4 | AID 463165 | 310,000 compounds, 0.45% hits | HEK293 M3R/RGS4 inducible, Fluo-4 calcium flux; hits give high values; triggered by carbachol at its EC20 | P49798 | B-score at 10 µM;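 active = B-score, a plate-corrected calcium signal, over three deviations above library mean, with baseline fluorescence within five deviations of library mean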;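 also: RGS4 expression induced by doxycycline in cells with stable M3 receptor; B-score is computed from the integrated fluorescence ratio over baseline after carbachol; higher B-score means a larger calcium signal and so more RGS4 inhibition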
Target sequence (P49798 whole entry, looked up): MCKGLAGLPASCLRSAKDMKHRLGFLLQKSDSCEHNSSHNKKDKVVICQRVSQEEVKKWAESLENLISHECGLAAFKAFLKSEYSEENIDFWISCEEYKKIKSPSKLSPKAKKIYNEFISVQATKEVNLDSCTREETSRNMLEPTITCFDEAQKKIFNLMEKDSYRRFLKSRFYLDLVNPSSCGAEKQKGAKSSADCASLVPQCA
MrgX1 antag: blocks BAM8-22 activation of human MrgX1 receptor. Q96LB2. B-score at 10 µM. MRGX1-HEK293 calcium flux, Fluo-4, BAM8-22 antagonism; hits give low values. 310,000 compounds, 1.3% hits;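 active = calcium-response B-score plate-corrected more than 3 library SD below zero, starting fluorescence within 5 deviations, no agonist response on first addition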;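 also: peak minus trough fluorescence over baseline after final BAM8-22 challenge near maximal dose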
Target sequence (Q96LB2 whole entry, looked up): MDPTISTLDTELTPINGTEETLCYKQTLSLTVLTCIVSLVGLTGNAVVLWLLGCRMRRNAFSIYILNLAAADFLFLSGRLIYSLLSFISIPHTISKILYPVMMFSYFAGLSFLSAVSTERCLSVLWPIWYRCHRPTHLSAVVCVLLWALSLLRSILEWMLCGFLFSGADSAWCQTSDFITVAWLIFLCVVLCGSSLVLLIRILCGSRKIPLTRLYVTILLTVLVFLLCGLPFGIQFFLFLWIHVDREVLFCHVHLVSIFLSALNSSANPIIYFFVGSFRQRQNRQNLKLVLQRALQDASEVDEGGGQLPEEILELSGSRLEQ
RGS4 act: RGS4 potentiation or activation | HEK293 M3R/inducible RGS4, carbachol calcium flux Fluo4; hits give low values | B-score at 10 µM | 310,000 compounds, 0.92% hits;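 active = B-score of the integrated calcium signal more than 4 SD below the library mean, with starting fluorescence not abnormally high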;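 also: negative B-score means reduced calcium response which marks RGS4 activation or potentiation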
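System – HEK293 FlpIn-TREx cells, stable M3R, doxycycline-inducible RGS4 · Reagent – ECmax carbachol challenge · Times – compound preincubation 20 min at room temperature before agonist · Technique – Fluo4 fluorescence kinetic imaging of calcium · Measure – B score of integrated Fluo4 ratio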
MrgX1 ag: agonists of human MrgX1 receptor; MrgX1-HEK293 cells, Fluo-4 calcium fluorescence, agonist mode; hits give high values; B-score at 10 µM; 310,000 compounds, 0.44% hits; AID 588627;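 active = calcium response B-score plate-corrected fluorescence ratio at least 3 library SD, with starting fluorescence B-score inside 5 SD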
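Material: MrgX1-expressing HEK293 cells; input: 15,000 cells per well; doses: test compound given as first of three sequential additions; schedule: overnight plating before 1 h dye loading; technique: Fluo-4 NW calcium-flux fluorescence, kinetic read; evaluation: baseline-normalised fluorescence change ratio, B-scored; control set: plate-wise positive and negative controls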
MrgX1 PAM: allosterically activates human MrgX1 receptor signaling | MrgX1-HEK293, Fluo-4 calcium flux, FDSS; hits give high values | B-score at 10 µM | 310,000 compounds, 0.63% hits | AID 588675;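 active = plate-corrected calcium response at least 3 library SD above typical, normal starting fluorescence, not activating the receptor alone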;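 also: compound read alongside a low EC10 to EC30 dose of BAM8-22 agonist; peak minus trough fluorescence over baseline measured at the second addition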
MrgX1 antag conf: reconfirmed antagonist of human MrgX1 receptor signaling. shares compounds with MrgX1 antag. MrgX1-HEK293, BAM8-22 calcium flux, Fluo-4; hits give low values. remaining BAM8-22 calcium response % of control (hits give low values), % at 10 µM. 2,300 compounds, 19% hits;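 active = remaining agonist calcium response no higher than 100% minus 3 SD of agonist-only control wells, with starting fluorescence near control levels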;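 also: agonist BAM8-22 given at a near maximal EC90 to ECmax level; peak minus minimum fluorescence divided by baseline after agonist addition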
HEK293 Ca flux: MrgX1 antagonist counter-screen hit in parental HEK293 cells | AID 624111 | Fluo-4 calcium fluorescence, FDSS | fluorescence ratio F(max-min)/F0 at 10 µM | shares compounds with MrgX1 antag | 4,000 compounds, 2% hits;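 active = duplicate-averaged calcium fluorescence ratio at least three times the standard deviation of buffer wells, a nonspecific response in parental cells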
HEK293 Ca counter: activity in parental HEK293 cells without MrgX1; shares compounds with MrgX1 antag; parental HEK293 calcium flux, Fluo-4 fluorescence ratio; hits give high values; fluorescence ratio F(max-min)/F0 at 10 µM; 4,000 compounds, 0.4% hits;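 active = calcium fluorescence ratio, averaged over duplicates, at least 3 SD of the buffer-well ratio, meaning a nonspecific response in receptor-free cells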;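 also: untransfected parental HEK293 lacking MrgX1 used as counterscreen for MrgX1 allosteric activators; fluorescence change taken during the second addition on a kinetic imager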
HEK293 Ca cntr2: activity in parental HEK293 cells lacking MrgX1 receptor. 4,000 compounds, 8.7% hits. Fluo-4 calcium fluorescence (FDSS); hits give high values. shares compounds with MrgX1 antag. fluorescence ratio F(max-min)/F0 at 10 µM;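 active = calcium fluorescence ratio at least three times the spread of buffer wells, meaning a non-specific response in parental cells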
Each line names hits and unclear results; the compound was inactive in the other large screens (follow-up assays come after a bar, where shown).

CC(=O)Nc1n[nH]c(-c2ccc(C)cc2)c1C	MrgX1 antag -5.4 | MrgX1 antag conf inactive | HEK293 Ca flux inactive | HEK293 Ca counter inactive | HEK293 Ca cntr2 inactive
Cc1cc2nc(=O)c(/C=C3\C=Nc4ccccc43)c(N)n2o1	none
C/C(=N\NC(=S)NC(C)C)c1ccc(-n2ccnc2)cc1	none
CC(=O)N1CCc2cc(S(=O)(=O)CCC(=O)NCc3ccc(C)o3)ccc21	none
O=C(NC12CC3CC(CC(C3)C1)C2)c1ccccc1	none
CCCCC(=O)Oc1c(S(=O)(=O)c2ccc(C)cc2)c(C)nn1C(C)(C)C	MrgX1 antag -5.2 | MrgX1 antag conf inactive | HEK293 Ca flux inactive | HEK293 Ca counter inactive | HEK293 Ca cntr2 inactive
CCOc1ccc(CNC(=O)c2ccc3c(c2)N(CC)CCS3)cc1	MrgX1 antag -6.6 | MrgX1 antag conf 82% | HEK293 Ca flux inactive | HEK293 Ca counter inactive | HEK293 Ca cntr2 inactive
Cc1ccc(S(=O)(=O)n2nnc3ccccc32)c(C)c1C	MrgX1 antag -4.8 | MrgX1 antag conf inactive | HEK293 Ca flux inactive | HEK293 Ca counter inactive | HEK293 Ca cntr2 inactive
COCCOC1CCN(C(=O)C2CCC(=O)N(Cc3cccc(F)c3)C2)CC1 (centres undefined)	none
CN(C)C(=O)c1cn(-c2ccccc2)nc1-c1cc2ccccc2oc1=O	none
Nc1ccccc1-c1nnn(CC(=O)Nc2ccc3c(c2)OCCO3)n1	none
Cc1[nH]c2ccc(C(=O)O)cc2c1C	MrgX1 antag -8.6 | MrgX1 antag conf inactive | HEK293 Ca flux inactive | HEK293 Ca counter inactive | HEK293 Ca cntr2 inactive
Brc1ccc(-c2nc3ncccn3c2NC2CCCCC2)o1	MrgX1 antag -5.35 | MrgX1 antag conf inactive | HEK293 Ca flux inactive | HEK293 Ca counter inactive | HEK293 Ca cntr2 inactive
O=C(CSc1nnc(-c2ccccc2Cl)o1)N1CCCCC1	MrgX1 antag -4.9 | MrgX1 antag conf inactive | HEK293 Ca flux inactive | HEK293 Ca counter inactive | HEK293 Ca cntr2 inactive
Cc1cc(C)cc(NC(=O)CSc2nc3[nH]ncc3c(=O)[nH]2)c1	MrgX1 antag -9.1 | MrgX1 antag conf inactive | HEK293 Ca flux inactive | HEK293 Ca counter inactive | HEK293 Ca cntr2 inactive
CCOC(=O)CC1C(=O)NCCN1C(=O)c1c(F)cccc1F (centres undefined)	none
CCOc1ccc(/C(C)=N/NC(=O)c2nnn(-c3nonc3N)c2-c2cccs2)cc1	none
CC1CCCCC1NC(=O)c1ccc(S(=O)(=O)NNC(=O)c2ccncc2)cc1 (centres undefined)	none
CCOc1ccc(C(=O)N2CCN(c3ccccn3)CC2)cc1OCC	MrgX1 antag -4.8 | MrgX1 antag conf inactive | HEK293 Ca flux inactive | HEK293 Ca counter inactive | HEK293 Ca cntr2 68
CN(c1ccccc1)S(=O)(=O)c1ccc(NC(=O)c2ccccc2)cc1	none
COc1ccc(CNc2nc3nc(C)c(Cl)c(=O)n3[nH]2)cc1OC	MrgX1 antag -5.9 | MrgX1 antag conf inactive | HEK293 Ca flux inactive | HEK293 Ca counter inactive | HEK293 Ca cntr2 inactive
O=C(c1cccc2ccccc12)C1CCCN(C(=O)CCCn2cncn2)C1 (centres undefined)	none
O=C(COc1ccc(Cl)cc1Cl)Nc1ccc(CN2CCOCC2)cc1	none
Cc1ccccc1NC(=O)CN1C(=O)C2C3CC(C(Br)C3Br)C2C1=O (centres undefined)	none
Cc1nc(N)sc1C(=O)OCC(C)C	MrgX1 antag -8.67 | MrgX1 antag conf inactive | HEK293 Ca flux inactive | HEK293 Ca counter inactive | HEK293 Ca cntr2 inactive
CC(=Nc1ccccc1C)C1=C(O)CSC1=O	MrgX1 antag -5.4 | MrgX1 antag conf inactive | HEK293 Ca flux inactive | HEK293 Ca counter inactive | HEK293 Ca cntr2 inactive
COc1ccc(NC(=O)CN(C)C(=O)c2cccc(S(=O)(=O)N3CC4(C)CC3CC(C)(C)C4)c2)cc1 (centres undefined)	none
CCOC(=O)/C=C(/C)N1N=C(c2ccc(OC)cc2)CC1c1cccc([N+](=O)[O-])c1 (centres undefined)	none
COCCNC(=O)c1cc2oc3ccccc3c2n1C	MrgX1 antag -5.02 | MrgX1 antag conf inactive | HEK293 Ca flux inactive | HEK293 Ca counter inactive | HEK293 Ca cntr2 inactive
Cc1cc(F)ccc1NC(=O)c1cc(S(=O)(=O)N2CCc3ccccc32)cn1C	MrgX1 antag -5.27 | MrgX1 antag conf inactive | HEK293 Ca flux inactive | HEK293 Ca counter inactive | HEK293 Ca cntr2 inactive
COc1ccc2c(c1)[nH]c1c(N3CCSCC3)ncnc12	MrgX1 antag -11.8 | MrgX1 antag conf 49.7% | HEK293 Ca flux inactive | HEK293 Ca counter inactive | HEK293 Ca cntr2 inactive
O=C(Nc1ccccc1)c1cccc(N2CCCC2=O)c1	MrgX1 antag -6.7 | MrgX1 antag conf inactive | HEK293 Ca flux inactive | HEK293 Ca counter inactive | HEK293 Ca cntr2 inactive
CCOC(=O)c1nc(NCc2cccc(OC)c2)c2ccccc2n1	none
CCC(C)(C)n1nnnc1C(c1ccc(C)cc1)N1CCN(Cc2ccc3c(c2)OCO3)CC1 (centres undefined)	MrgX1 antag -6.2 | MrgX1 antag conf inactive | HEK293 Ca flux inactive | HEK293 Ca counter inactive | HEK293 Ca cntr2 inactive
Nc1ccc(C(=O)Nc2nccs2)cc1	none
CC(CNC(=O)c1ccc(NC2=NC3CS(=O)(=O)CC3S2)cc1)c1ccccc1 (centres undefined)	MrgX1 antag -5.2 | MrgX1 antag conf inactive | HEK293 Ca flux inactive | HEK293 Ca counter inactive | HEK293 Ca cntr2 inactive
Cc1nc2nc(-c3ccco3)[nH]n2c(=O)c1C	MrgX1 antag -12 | MrgX1 antag conf inactive | HEK293 Ca flux inactive | HEK293 Ca counter inactive | HEK293 Ca cntr2 inactive
O=C(c1ccc2nc(-c3ccco3)c(-c3ccco3)nc2c1)N1CCN(c2ncccn2)CC1	MrgX1 antag -6 | MrgX1 antag conf 83% | HEK293 Ca flux inactive | HEK293 Ca counter inactive | HEK293 Ca cntr2 inactive
CCCNC(=O)c1nc(C)n(-c2cc(Cl)ccc2Cl)n1	MrgX1 antag -8.2 | MrgX1 antag conf 81% | HEK293 Ca flux inactive | HEK293 Ca counter inactive | HEK293 Ca cntr2 inactive
